# SR-BI DiI-HDL act: SR-BI HDL lipid transfer activation | CHO ldlA[mSR-BI] cells, DiI-HDL uptake fluorescence, 3 h; 100 = double the neutral-control signal | activation, % at 12.5 µM | 0.096% of 320,000 active | AID 504775;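 active = mean replicate activation of at least 60% and every replicate at or above 60%; inconclusive = mean or all-replicate condition met, but not both; inactive = mean below 60% and not all replicates reaching 60%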;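 also: 0% = median plate neutral-control signal and 100% = twice that signal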
#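 Material – SR-BI-overexpressing, LDLR-lacking CHO cells · Medium – BSA-supplemented, HEPES-buffered Ham's F12, pH 7.4 · Doses – single concentration · Times – compound with DiI-HDL co-incubation, 3 h at 37 °C · Measured by – bottom-read fluorescence, 550/595 nm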
# S100A4 inh HTS: inhibitors of human S100A4 binding to myosin IIA peptide. 0.14% of 360,000 active. inhibition, % at 10.7 µM. S100A4/TAMRA-MyoIIA peptide fluorescence polarization;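 active = mean inhibition of at least 70% across replicates, with every replicate also reaching that level; inconclusive = mean inhibition reaches 70% but some replicates fall short; inactive = mean inhibition below 70%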
# Target sequence (P26447 whole entry, looked up): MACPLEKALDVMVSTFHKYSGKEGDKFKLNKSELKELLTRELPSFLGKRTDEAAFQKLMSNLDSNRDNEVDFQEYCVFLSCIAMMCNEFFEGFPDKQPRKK
#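 Material: S100A4 monomer protein | Medium: HEPES pH 7.2 with CaCl2, KCl, NaCl, DTT, Triton | Reagent: Labelled myosin peptide probe, 5 nM | Doses: One dose per compound | Times: 5 min incubation before reading | Benchmarks: Neutral control DMSO, positive control TFP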
# dFosB act-1: mouse delta FosB homodimer activation; purified delta FosB, TAMRA-CDK5 oligo fluorescence polarization; percent of positive-control signal above neutral wells; activation, % at 25 µM; 0.99% of 340,000 active; AID 493131;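 active = mean activation above about 17%, with every replicate also reaching it, limit read from the data, passing the limit was not always enough; inconclusive = only one of the two conditions met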
# SR-BI DiI inh: inhibitors of mouse SR-BI mediated HDL lipid uptake; Q61009; ldlA[mSR-BI] CHO cells, DiI-HDL uptake fluorescence, 3 h; inhibition, % at 12.5 µM; 0.96% of 320,000 active;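 active = mean replicate inhibition of at least 70% and a set share of replicates each scoring 70 or more; inconclusive = meets just one of the two criteria; inactive = fails both criteria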;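 also: 0% = median of neutral control wells and 100% = median of positive control wells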
# Target sequence (Q61009 whole entry, looked up): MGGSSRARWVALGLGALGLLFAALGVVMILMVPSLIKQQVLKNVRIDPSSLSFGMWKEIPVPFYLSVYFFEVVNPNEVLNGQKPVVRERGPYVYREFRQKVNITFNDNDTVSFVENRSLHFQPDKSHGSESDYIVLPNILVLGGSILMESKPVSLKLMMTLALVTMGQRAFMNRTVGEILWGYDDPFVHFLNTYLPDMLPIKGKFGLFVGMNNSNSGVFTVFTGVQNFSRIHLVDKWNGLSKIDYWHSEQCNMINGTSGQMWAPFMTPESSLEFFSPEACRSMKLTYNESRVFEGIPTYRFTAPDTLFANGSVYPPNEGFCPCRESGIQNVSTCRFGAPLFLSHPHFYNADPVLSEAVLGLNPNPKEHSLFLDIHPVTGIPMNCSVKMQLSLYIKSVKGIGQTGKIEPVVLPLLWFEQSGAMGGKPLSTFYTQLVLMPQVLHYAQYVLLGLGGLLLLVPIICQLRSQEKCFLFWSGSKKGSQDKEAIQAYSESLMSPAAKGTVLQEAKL
# RAD54 inh: blocks human RAD54 Holliday junction branch migration; FAM/BHQ fluorescence; inhibition, % at 10.4 µM; Q92698; AID 602329; 0.14% of 360,000 active;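 active = mean normalized replicate activity at least 40 and at least half of replicates scoring 40 or more; inconclusive = only one of the two criteria met; inactive = mean below 40 and under half of replicates reaching 40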;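 also: 0% = median of neutral control wells and 100% = median of positive control wells; inhibitors cause a drop in the FAM fluorescence signal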
# PvdQ acylase: P. aeruginosa PvdQ acylase inhibition; AID 488965; inhibition, % at 10 µM; purified PvdQ acylase, fluorescence plate reader; 0.063% of 340,000 active; in the data active = inhibition above about 30%, passing the limit was not always enough; inconclusive = no clear call, values can overlap the other calls;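 also: 0% = vehicle neutral wells and 100% = reference inhibitor wells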
# dFosB act-2: enhances mouse delta FosB homodimer binding to DNA; purified delta FosB, TAMRA-CDK5 oligo fluorescence polarization; normalised: neutral wells 0, positive control 100; activation, % at 24.9 µM; 2,400 tested, under 10 active; shares compounds with dFosB act-1;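 active = highest replicate activation at or above 34% and every replicate reaching that threshold; inconclusive = meets only one of the two criteria; inactive = meets neither criterion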;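 also: higher polarization means more probe DNA bound by delta FosB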
# * = called active by the depositor; ? = inconclusive; . = not tested or not shown; ! = a repeat was not active. A selection: hits, their analogues and other compounds. The true share with any hit is near 1.6%.
SMILES,SR-BI DiI-HDL act,S100A4 inh HTS,dFosB act-1,SR-BI DiI inh,RAD54 inh,PvdQ acylase,dFosB act-2
COc1ccc(/C=N/NC(=O)c2ccncc2)cc1CN1CCOCC1,-37,-4,-4,37,.,7,.
CN(C)c1nc(N/N=C\c2ccc(Cl)c([N+](=O)[O-])c2)nc(Nc2ccc(F)cc2)n1,-30,.,118*,30,8,5,-17
O=C(O)CCN1C(=O)NC2(CCCC2)C1=O,-12,.,7,12,0,-13,.
N#C/C(=C(/O)c1ccc(Cl)c([N+](=O)[O-])c1)c1nc2ccccc2[nH]1,1,?,42*,-1,13,-5,2
COc1ccc(-n2nnc3c(=O)n(CC(=O)N4CCCc5ccccc54)cnc32)cc1,-49,1,35*,49,5,-11,3
Cc1c(C(=O)OC/C(O)=C(\C#N)c2nc3ccccc3[nH]2)oc2ccccc12,4,-9,45*,-4,-4,-10,-9
CCc1cccc(OCC2Cn3c(nc4c3c(=O)[nH]c(=O)n4C)O2)c1 (stereo unspecified),-3,0,20*,3,-7,-21,3
COc1ccccc1/C=N/NC(=O)c1cccc2ccccc12,-77,-1,37*,77*,4,-4,2
COc1ccc(OC)c(-c2cc(C(=O)Nc3ccc(F)cc3F)no2)c1,-51,-1,33*,51,1,-11,6
CCOc1cc(C=C(C#N)C#N)ccc1Oc1ccc([N+](=O)[O-])cn1,-12,0,-3,12,.,-18,.
C[C@@H]1CN([C@@H](C)CO)C(=O)c2cccc(NC(=O)C3CC3)c2O[C@@H]1CN(C)Cc1ccc(C(F)(F)F)cc1,.,0,.,.,-5,.,.
O=C(C[C@H]1C=C[C@@H](NC(=O)C2CC2)[C@@H](CO)O1)NCc1ccncc1,.,-16,.,.,-2,.,.
COc1ccc(CN(C)C[C@@H]2OCCCC[C@H](C)Oc3ccc(NS(=O)(=O)c4ccc(Cl)cc4)cc3C(=O)N([C@H](C)CO)C[C@@H]2C)cc1,.,-5,.,.,-1,.,.
COCC(=O)NC[C@H]1[C@H](c2ccc(C3=CCCC3)cc2)[C@@H](CO)N1C(C)=O,.,-3,.,.,7,.,.
C[C@@H]1CN([C@H](C)CO)C(=O)c2cc(C#CC3(O)CCCC3)cnc2O[C@@H]1CN(C)Cc1ccccc1,.,-12,.,.,-8,.,.
C[C@H](CO)N1C[C@H](C)[C@@H](CN(C)S(=O)(=O)c2ccccc2)OCCCC[C@H](C)Oc2ccc(NS(=O)(=O)c3ccc(F)cc3)cc2C1=O,.,68,.,.,1,.,.
Cc1cc(C)c(C#N)c(SCC(=O)Nc2nnc(-c3ccccc3)s2)n1,13,.,39*,-13,-7,-20,0
COc1cc(C(=O)OCCN2CCOCC2)cc(OC)c1OC,7,-1,-8,-7,-5,-5,.
COc1ccc(/C=C/C(=O)NC(=S)Nc2ccccc2)cc1OC,8,-2,33*,-8,9,2,0
Cc1cc(C)c2nc3nc(C)c(C)cc3c(N)c2c1,-13,0,26*,13,.,-18,2
C[C@@H]1CCCCO[C@H](CN(C)CC2CC2)[C@H](C)CN([C@H](C)CO)C(=O)c2cc(NC(=O)C3CCCCC3)ccc2O1,.,2,.,.,11,.,.
Oc1ccc(-c2nc(-c3ccc(O)c(O)c3)cs2)cc1,-18,.,-5,18,4,-10,.
N#C/C(=C/c1ccc(F)cc1)c1nnc(NC(=O)c2ccccc2)s1,.,1,21*,.,-10,0,-6
CC(=O)N(C)C[C@H]1Oc2cc(C#CCC(C)C)ccc2S(=O)(=O)N([C@H](C)CO)C[C@H]1C,.,-3,.,.,-3,.,.
COCC(=O)Nc1ccc2c(c1)C(=O)N(C)C[C@H](OC)[C@@H](C)CN(CCC(F)(F)F)[C@H](C)CO2,.,-12,.,.,4,.,.
SMILES,SR-BI DiI-HDL act,S100A4 inh HTS,dFosB act-1,SR-BI DiI inh,RAD54 inh,PvdQ acylase,dFosB act-2
CN1CCN(c2ccc(-c3cccc(NC(=O)COc4ccc(Cl)cc4Cl)c3)nn2)CC1,-16,-1,28*,16,.,-2,1
CCOC(=O)c1cccc(NC(=O)CCS(=O)(=O)c2ccc(Br)s2)c1,1,.,111*,-1,.,-9,3
COc1ccccc1NC(=O)CSc1nc2n[nH]c(C)c2c(=N)n1-c1ccccc1Cl,13,.,53*,-13,.,-13,-2
CN(C(=O)COC(=O)/C=C/c1ccc2ccccc2n1)c1c(N)n(Cc2ccccc2)c(=O)[nH]c1=O,-9,-5,23*,9,0,-8,5
CC(C)NC(=O)N(C)C[C@H]1Oc2ccc(NS(=O)(=O)c3ccccc3)cc2C(=O)N([C@@H](C)CO)C[C@@H]1C,.,-14,.,.,10,.,.
Cn1nc(C(=O)Nc2ccc(Br)cc2)cc1C(=O)Nc1ccc(Br)cc1,4,2,40*,-4,2,2,5
CO[C@@H]1CN(C)C(=O)c2ccc(NC(=O)c3ccccc3)cc2OC[C@@H](C)N(C(C)=O)C[C@H]1C,.,10,.,.,-11,.,.
CO[C@H]1CN(C)C(=O)c2ccc(NC(=O)C3CC3)cc2OC[C@H](C)N(CC2CCOCC2)C[C@H]1C,.,8,.,.,7,.,.
O=C(/C=C/c1cccs1)Nc1cccc(NC(=O)/C=C/c2cccs2)n1,-53,5,21*,53,-2,4,-6
C(=NN=Cc1c[nH]c2ccccc12)c1c[nH]c2ccccc12,.,-5,.,.,1,.,.
c1ccc(-c2nc(N3CCOCC3)c3ccccc3n2)nc1,10,.,-14,-10,2,-6,.
COc1ccc(NC(=O)Cn2c(=O)n(CCC(=O)NCC3CCCO3)c(=O)c3cc(OC)c(OC)cc32)cc1 (stereo unspecified),-8,-1,-6,8,-10,6,.
C[C@H](NC(=O)C[C@@H]1C=C[C@@H](NC(=O)C2CCC2)[C@H](CO)O1)c1ccccc1,.,0,.,.,4,.,.
Cc1nnc(SCC(=O)N(CC(C)C)c2c(N)n(CC(C)C)c(=O)[nH]c2=O)n1-c1ccccc1,8,-1,-3,-8,.,-12,.
Fc1ccc(NC(=S)N/N=C/c2cccc(Br)c2)c(F)c1,-11,0,36*,11,6,-10,2
CC(=O)c1cccc(NC(=O)CC2S/C(=N/N=C/c3cccs3)NC2=O)c1 (stereo unspecified),-51,2,40*,51,.,-13,-6
